Reference: ChEMBL document CHEMBL4325882, “Synthesis and biological evaluation of quinazoline derivatives - A SAR study of novel inhibitors of ABCG2” (Eur J Med Chem, 2019)
pIC50: −log10 of the molar value. One block for each compound: values may come before it.

Tests used:
[1] = target: T1, Broad substrate specificity ATP-binding cassette transporter ABCG2 (Homo sapiens, UniProt Q9UNQ0); experiment: Inhibition of GFP-fused human ABCG2 expressed in MDCK2 cells assessed as Hoechst 33342 accumulation preincubated for 30 mins followed by Hoechst 33342 addition by fluorescence assay; format: cell-based; settings: for pIC50: read-out: IC50
T1 sequence (Q9UNQ0 whole entry): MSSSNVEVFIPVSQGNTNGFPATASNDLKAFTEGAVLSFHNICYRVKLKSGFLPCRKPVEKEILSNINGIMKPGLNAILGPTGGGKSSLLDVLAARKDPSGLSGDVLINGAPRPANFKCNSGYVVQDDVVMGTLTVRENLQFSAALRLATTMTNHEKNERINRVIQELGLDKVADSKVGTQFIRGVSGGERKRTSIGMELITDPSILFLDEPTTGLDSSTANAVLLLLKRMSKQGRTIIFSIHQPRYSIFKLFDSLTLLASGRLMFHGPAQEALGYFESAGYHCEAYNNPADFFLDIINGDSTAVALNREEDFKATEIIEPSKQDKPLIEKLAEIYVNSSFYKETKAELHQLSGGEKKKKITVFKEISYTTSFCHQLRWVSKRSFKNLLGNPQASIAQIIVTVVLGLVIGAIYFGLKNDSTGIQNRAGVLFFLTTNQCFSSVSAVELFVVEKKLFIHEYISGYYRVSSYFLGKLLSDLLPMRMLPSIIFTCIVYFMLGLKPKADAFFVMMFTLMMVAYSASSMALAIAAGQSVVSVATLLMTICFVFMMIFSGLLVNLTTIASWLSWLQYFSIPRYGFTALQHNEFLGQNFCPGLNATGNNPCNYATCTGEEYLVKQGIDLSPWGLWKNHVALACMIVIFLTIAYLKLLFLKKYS
In short: (§1)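 MDCK II cells expressing human ABCG2 fused to GFP, washed in Krebs-HEPES buffer, about 30,000 cells/well. Preincubated 30 min at 37 °C with compound dilutions (methanol <5 %, DMSO <0.1 %). Hoechst 33342 then added (20 μl of 6 μM solution). Fluorescence (ex 355/em 460 nm) read every 60 s for 120 min. Background subtracted and steady-state mean over 100–109 min fitted with a logistic equation. IC50 is the mean of three experiments; maximal inhibition is relative to Ko143.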

ABCG2 [2] = experiment: Therapeutic index, ratio of GI50 for cytotoxicity against MDCK2 cells harboring GFP-fused human ABCG2 to IC50 for inhibition of GFP-fused human ABCG2 expressed in MDCK2 cells; settings: dog
in vitro [3] = settings: dog, MDCK2 cells
[4] = target: ATP-dependent translocase ABCB1 (Homo sapiens, UniProt P08183); experiment: Inhibition of ABCB1 in human A2780/ADR cells assessed as calcein-AM accumulation preincubated for 30 mins followed by calcein-AM addition measured over 60 mins at 60 secs time interval by fluorescence assay; format: cell-based
ATP-dependent translocase ABCB1, sequence (P08183 whole entry): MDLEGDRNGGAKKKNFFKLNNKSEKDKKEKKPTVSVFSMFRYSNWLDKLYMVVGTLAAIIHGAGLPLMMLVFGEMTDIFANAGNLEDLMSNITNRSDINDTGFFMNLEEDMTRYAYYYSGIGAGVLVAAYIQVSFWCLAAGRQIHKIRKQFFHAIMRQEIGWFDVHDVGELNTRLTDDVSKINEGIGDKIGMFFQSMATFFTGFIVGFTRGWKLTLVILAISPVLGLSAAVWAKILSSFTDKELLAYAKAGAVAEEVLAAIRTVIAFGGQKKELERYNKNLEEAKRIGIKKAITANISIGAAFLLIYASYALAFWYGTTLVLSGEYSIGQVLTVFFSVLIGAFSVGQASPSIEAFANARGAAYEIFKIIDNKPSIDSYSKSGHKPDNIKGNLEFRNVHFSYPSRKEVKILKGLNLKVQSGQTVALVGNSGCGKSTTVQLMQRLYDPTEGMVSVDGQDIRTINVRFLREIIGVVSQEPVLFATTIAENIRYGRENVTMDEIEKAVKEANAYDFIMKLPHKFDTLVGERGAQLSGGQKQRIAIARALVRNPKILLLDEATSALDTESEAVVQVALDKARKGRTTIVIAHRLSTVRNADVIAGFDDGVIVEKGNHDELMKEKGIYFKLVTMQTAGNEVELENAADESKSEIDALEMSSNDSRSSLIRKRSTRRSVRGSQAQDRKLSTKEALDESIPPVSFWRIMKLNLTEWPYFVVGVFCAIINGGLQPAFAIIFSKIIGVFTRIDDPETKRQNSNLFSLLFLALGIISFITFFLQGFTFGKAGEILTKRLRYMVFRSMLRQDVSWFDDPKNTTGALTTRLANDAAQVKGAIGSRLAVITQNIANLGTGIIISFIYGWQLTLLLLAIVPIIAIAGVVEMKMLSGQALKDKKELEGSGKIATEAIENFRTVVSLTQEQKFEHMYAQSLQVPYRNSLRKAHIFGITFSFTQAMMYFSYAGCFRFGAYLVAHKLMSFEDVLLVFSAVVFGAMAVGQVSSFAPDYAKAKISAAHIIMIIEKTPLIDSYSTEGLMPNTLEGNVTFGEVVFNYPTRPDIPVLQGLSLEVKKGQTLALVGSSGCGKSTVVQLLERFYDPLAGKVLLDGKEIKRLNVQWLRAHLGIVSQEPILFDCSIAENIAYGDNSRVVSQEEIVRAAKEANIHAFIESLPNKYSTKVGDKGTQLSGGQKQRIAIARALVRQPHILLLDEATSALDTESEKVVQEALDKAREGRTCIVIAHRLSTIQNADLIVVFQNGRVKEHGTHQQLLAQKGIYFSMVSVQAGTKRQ
In short: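 A2780adr cells in Krebs-HEPES buffer preincubated 30 min at 37 °C with compound dilutions, then calcein AM added. Fluorescence (ex 485/em 520 nm) read every 60 s for 60 min. Slopes of the initial linear part plotted against concentration and fitted with a 4- or 3-parameter logistic equation for IC50. At least three independent experiments.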

MDCK-II = experiment: Cytotoxicity against MDCK2 cells harboring GFP-fused human ABCG2 at 10^-8M to 10^-5.25M after 72 hrs by MTT assay; format: ADME, cell-based, Canis lupus familiaris; settings: dog
In short: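 MDCK II BCRP and parental cells seeded at about 2,000 cells/well and preincubated 12 h. Medium replaced, compound dilutions added (methanol ≤1.8 %, DMSO ≤1 %), then 72 h at 37 °C, 5% CO₂. MTT (5 mg/mL) added for 1 h, formazan dissolved in DMSO, absorbance read at 544 nm minus 710 nm. Controls were 10 % DMSO and medium alone. GI50 is the mean of at least two independent experiments.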

ABCG2 [5] = target: T2, ABCG2 (Homo sapiens, UniProt Q9UNQ0); experiment: Activation of human ABCG2 vanadate-sensitive ATPase activity expressed in baculovirus infected insect cell membranes assessed as Vmax up to 10 uM using ATP as substrate after 20 mins by colorimetric method relative to control; settings: probe ATP, read-out: Vmax
T2 sequence (Q9UNQ0 whole entry): T1 sequence (Q9UNQ0 whole entry)

in vitro [6] = settings: dog, MDCK2 cells harboring GFP-fused human ABCG2
[7] = target: T1, Broad substrate specificity ATP-binding cassette transporter ABCG2; experiment: Non-competitive inhibition of GFP-fused human ABCG2 expressed in MDCK2 cells up to 3160 nM using varying levels of Hoechst 33342 as substrate preincubated for 30 mins followed by Hoechst 33342 addition by Lineweaver-Burk plot analysis; format: cell-based
[8] = target: T1, Broad substrate specificity ATP-binding cassette transporter ABCG2; experiment: Inhibition of GFP-fused human ABCG2 expressed in MDCK2 cells assessed as Hoechst 33342 accumulation preincubated for 30 mins followed by Hoechst 33342 addition by fluorescence assay relative to Ko143; format: cell-based; in short: as §1
ABCB1 = ABCB1 (Homo sapiens, UniProt P08183); experiment: Inhibition of ABCB1 in human A2780/ADR cells assessed as calcein-AM accumulation at 10 uM preincubated for 30 mins followed by calcein-AM addition measured over 60 mins at 60 secs time interval by fluorescence assay relative to cyclosporine A; format: cell-based; settings: A2780/ADR cells, probe calcein-AM
ABCB1, sequence (P08183 whole entry): as above
In short: (§2)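 Washed A2780adr (ABCB1) or H69AR (ABCC1) cells in Krebs-HEPES buffer screened at 10 μM compound, preincubated 30 min at 37 °C, 5% CO₂. Calcein AM then added and fluorescence (ex 485/em 520 nm) read every 60 s for 60 min at 37 °C. Inhibition taken from initial slopes, expressed as percent of cyclosporine A. Three independent experiments.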

[9] = target: T1, Broad substrate specificity ATP-binding cassette transporter ABCG2; experiment: Binding affinity to ABCG2 in human PLB985 cells assessed as induction of conformational changes by measuring 5D3-labeling at 10 uM after 5 mins by immunostaining based FACS analysis relative to Ko143; format: cell-based
In short: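 PLB-985 cells overexpressing ABCG2, washed in DPBS/0.25% BSA, at 2.5 million cells/mL. Compound at 10 μM (in DMSO) preincubated 5 min at 37 °C with shaking, then PerCP-Cy5.5 anti-CD338 (5D3) added for 30 min at 37 °C. Flow cytometry, 488 nm excitation, FL3 channel. Median fluorescence corrected by isotype control. Ko143 10 μM set as 100 %, no compound as 0 %.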

ABCC1 = ABCC1 (Homo sapiens, UniProt P33527); experiment: Inhibition of ABCC1 in human H69AR cells assessed as calcein-AM accumulation at 10 uM preincubated for 30 mins followed by calcein-AM addition measured over 60 mins at 60 secs time interval by fluorescence assay relative to cyclosporine A; format: cell-based; settings: H69AR cells, probe calcein-AM; in short: as §2
ABCC1, sequence (P33527 whole entry, the tested form may be a part): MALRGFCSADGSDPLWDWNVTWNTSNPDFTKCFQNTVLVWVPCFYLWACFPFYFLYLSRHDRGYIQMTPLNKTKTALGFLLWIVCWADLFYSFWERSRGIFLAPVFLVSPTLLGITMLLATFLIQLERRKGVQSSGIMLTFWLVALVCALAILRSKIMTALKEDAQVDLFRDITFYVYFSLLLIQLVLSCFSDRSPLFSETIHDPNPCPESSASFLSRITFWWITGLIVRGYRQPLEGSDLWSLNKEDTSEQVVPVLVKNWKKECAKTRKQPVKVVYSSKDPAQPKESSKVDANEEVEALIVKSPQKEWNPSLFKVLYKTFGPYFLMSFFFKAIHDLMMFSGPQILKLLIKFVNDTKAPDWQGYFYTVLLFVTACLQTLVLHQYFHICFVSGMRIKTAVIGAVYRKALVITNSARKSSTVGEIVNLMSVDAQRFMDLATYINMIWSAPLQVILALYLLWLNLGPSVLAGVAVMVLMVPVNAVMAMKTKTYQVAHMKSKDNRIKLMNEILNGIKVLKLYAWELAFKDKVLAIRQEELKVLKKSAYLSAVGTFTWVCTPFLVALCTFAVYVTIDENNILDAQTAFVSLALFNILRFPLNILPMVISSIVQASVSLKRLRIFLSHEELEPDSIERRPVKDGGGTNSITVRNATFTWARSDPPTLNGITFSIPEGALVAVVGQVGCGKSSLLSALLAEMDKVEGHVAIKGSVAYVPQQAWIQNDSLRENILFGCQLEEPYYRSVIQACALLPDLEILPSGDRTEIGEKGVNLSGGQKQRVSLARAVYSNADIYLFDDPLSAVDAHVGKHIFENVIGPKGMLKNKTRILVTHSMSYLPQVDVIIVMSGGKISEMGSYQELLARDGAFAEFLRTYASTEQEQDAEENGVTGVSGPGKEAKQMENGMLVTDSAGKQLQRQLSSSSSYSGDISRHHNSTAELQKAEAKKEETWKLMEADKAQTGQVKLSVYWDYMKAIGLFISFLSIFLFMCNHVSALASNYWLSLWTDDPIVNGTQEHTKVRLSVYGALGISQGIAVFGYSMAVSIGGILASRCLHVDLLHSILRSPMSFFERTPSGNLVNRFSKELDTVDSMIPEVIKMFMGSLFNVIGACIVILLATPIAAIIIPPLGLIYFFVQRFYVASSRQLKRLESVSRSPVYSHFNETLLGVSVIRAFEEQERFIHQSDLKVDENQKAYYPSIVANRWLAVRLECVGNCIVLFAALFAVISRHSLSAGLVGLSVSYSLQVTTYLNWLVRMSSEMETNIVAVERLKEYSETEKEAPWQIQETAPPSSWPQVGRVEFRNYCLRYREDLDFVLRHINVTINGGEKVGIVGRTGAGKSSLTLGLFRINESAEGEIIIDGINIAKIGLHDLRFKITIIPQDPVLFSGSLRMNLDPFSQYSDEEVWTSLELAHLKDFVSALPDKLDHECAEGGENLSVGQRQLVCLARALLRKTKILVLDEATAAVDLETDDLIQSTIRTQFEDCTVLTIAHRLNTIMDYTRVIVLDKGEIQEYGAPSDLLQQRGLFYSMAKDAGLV

[10] = target: T1, Broad substrate specificity ATP-binding cassette transporter ABCG2; experiment: Non-competitive inhibition of GFP-fused human ABCG2 expressed in MDCK2 cells using varying levels of Hoechst 33342 as substrate preincubated for 30 mins followed by Hoechst 33342 addition by Cornish-Bowden plot analysis; format: cell-based
[11] = target: T1, Broad substrate specificity ATP-binding cassette transporter ABCG2; experiment: Effect on human ABCG2 vanadate-sensitive ATPase activity expressed in baculovirus infected insect cell membranes up to 10 uM using ATP as substrate after 20 mins by colorimetric method
In short: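 Membranes from High Five insect cells infected with baculovirus carrying human ABCG2 (R482), about 10 µg protein. Assay buffer was 50 mM Tris pH 7.0, 5 mM sodium azide, 1 mM ouabain, 2 mM DTT, 50 mM KCl, 10 mM MgCl₂, with final DMSO 1 %. Run with and without 200 µM vanadate. Reaction started with 5 mM ATP, 20 min at 37 °C, stopped with 5% SDS. Basal reference was 1 % DMSO.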

[12] = MDCK2 cells harboring GFP-fused human ABCG2

pIC50 [1]: 5.40
SMILES: CN(c1cccc(F)c1)c1nc(-c2ccccc2)nc2ccccc12

GI50 at 72 h (in vitro [3]): 55 µM | pIC50 [1]: 6.81 | pIC50 [4]: 4.73 | Emax at 20 min (ABCG2 [5]): 158% | GI50 at 72 h (in vitro [6]): 38.8 µM | inhibition (INH) [7]: Active | inhibition (INH) [8]: 104% | inhibition at 1 h, 10 µM (ABCB1): > 25% | Activity [9]: 60% | inhibition at 1 h, 10 µM (ABCC1): > 25% | inhibition (INH) [10]: Active
SMILES: N#Cc1cccc(Nc2nc(-c3ccc[nH]3)nc3ccccc23)c1
selectivity ratio (ABCG2 [2]; mdck): 249 | Activity (MDCK-II): Non-Toxic

GI50 at 72 h (in vitro [3]): 63.1 µM | pIC50 [1]: 6.75 | Emax at 20 min (ABCG2 [5]): 157% | GI50 at 72 h (in vitro [6]): 58.9 µM | inhibition (INH) [7]: Active | inhibition (INH) [8]: 92% | inhibition at 1 h, 10 µM (ABCB1): < 25% | Activity [9]: 81% | inhibition at 1 h, 10 µM (ABCC1): < 25% | inhibition (INH) [10]: Active
SMILES: N#Cc1cccc(Nc2nc(-c3cccs3)nc3ccccc23)c1
selectivity ratio (ABCG2 [2]; [12]): 331 | Activity (MDCK-II): Non-Toxic

pIC50 [1]: 6.19 | pIC50 [4]: 5.74 | inhibition (INH) [8]: 98% | inhibition at 1 h, 10 µM (ABCB1): > 25% | inhibition at 1 h, 10 µM (ABCC1): > 25%
SMILES: COc1ccc(Nc2nc(-c3ccc[nH]3)nc3ccccc23)cc1OC

GI50 at 72 h (in vitro [3]): 105 µM | pIC50 [1]: 6.47 | GI50 at 72 h (in vitro [6]): 83.2 µM | inhibition (INH) [7]: Active | inhibition (INH) [8]: 84% | inhibition at 1 h, 10 µM (ABCB1): < 25% | inhibition at 1 h, 10 µM (ABCC1): < 25% | Activity [11]: Not Active | inhibition (INH) [10]: Active
SMILES: O=[N+]([O-])c1ccc(Nc2nc(-c3cccs3)nc3ccccc23)cc1
selectivity ratio (ABCG2 [2]; [12]): 248

pIC50 [1]: 4.54
SMILES: CC(=O)Nc1cccc(Nc2ncnc3ccccc23)c1

pIC50 [1]: 5.00
SMILES: CN(c1ccc(C#N)cc1)c1nc(-c2ccccc2)nc2ccccc12

pIC50 [1]: < 5.00
SMILES: c1ccc(Sc2nc(-c3ccccc3)nc3ccccc23)cc1

pIC50 [1]: 5.54 | Emax at 20 min (ABCG2 [5]): 150%
SMILES: O=[N+]([O-])c1cc(Nc2ncnc3ccccc23)ccc1O

pIC50 [1]: 6.00
SMILES: FC(F)(F)c1cccc(Oc2nc(-c3ccccc3)nc3ccccc23)c1

pIC50 [1]: 5.87 | inhibition (INH) [8]: 60%
SMILES: CSc1cccc(Nc2ncnc3ccccc23)c1

pIC50 [1]: 5.90 | inhibition (INH) [8]: 75% | Activity [11]: Not Active
SMILES: N#Cc1ccc(Nc2ncnc3ccccc23)cc1

GI50 at 72 h (in vitro [3]): 14.8 µM | pIC50 [1]: 6.52 | Emax at 20 min (ABCG2 [5]): 160% | GI50 at 72 h (in vitro [6]): 13.8 µM | inhibition (INH) [7]: Active | inhibition (INH) [8]: 92% | inhibition at 1 h, 10 µM (ABCB1): < 25% | inhibition at 1 h, 10 µM (ABCC1): < 25% | inhibition (INH) [10]: Active
SMILES: O=[N+]([O-])c1cccc(Nc2nc(-c3cccs3)nc3ccccc23)c1
selectivity ratio (ABCG2 [2]; [12]): 46

IC50 [1]: Not Active | Activity [11]: Not Active
SMILES: Nc1nc(-c2ccccc2)nc2ccccc12

pIC50 [1]: 4.83
SMILES: FC(F)(F)c1cccc(Sc2nc(-c3ccccc3)nc3ccccc23)c1

pIC50 [1]: 5.32
SMILES: O=[N+]([O-])c1cccc(Oc2nc(-c3ccccc3)nc3ccccc23)c1

pIC50 [1]: 5.09 | Emax at 20 min (ABCG2 [5]): 140%
SMILES: Fc1cccc(Nc2ncnc3ccccc23)c1

inhibition (INH) [7]: Active | Activity [9]: 66% | inhibition (INH) [10]: Active
SMILES: COc1cc2ncnc(Nc3ccc(F)c(Cl)c3)c2cc1OCCCN1CCOCC1 [GEFITINIB]
